Measurements from ChEMBL document CHEMBL1125789, “Synthesis and selective class III antiarrhythmic activity of novel N-heteroaralkyl-substituted 1-(aryloxy)-2-propanolamine and related propylamine derivatives” (J Med Chem, 1991).

Legend:
[1] = species: Canis familiaris; experiment: Repolarization to reach -60mV, in canine Purkinje Fibers at a concentration of 0.01 uM at 300 ms (simulating tachycardia); type: functional, Canis lupus familiaris, Purkinje fiber
In short: (§1)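 Isolated canine Purkinje fiber bundles were driven by square-wave pulses 2.0 ms long at 2× threshold and equilibrated ≥1 h to steady state. Each concentration was superfused 45–60 min before recording, and action potentials were sampled at 4–6 sites per fiber in control and after drug, giving Vmax and APD to −60 mV.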

[2] = species: Canis familiaris; experiment: Repolarization to reach -60mV, in canine Purkinje Fibers at a concentration of 0.10 uM at 300 ms (simulating tachycardia); type: functional, Canis lupus familiaris, Purkinje fiber; in short: as §1
[3] = species: Canis familiaris; experiment: repolarization to reach -60mV, in canine Purkinje Fibers at a concentration of 0.01 uM at 1000 ms (simulating normal heart rate); type: functional, Canis lupus familiaris, Purkinje fiber
In short: (§2)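 Purkinje fiber bundles were stimulated with square-wave current pulses of 2.0 ms at twice threshold and equilibrated for at least 1 h, or until action potential parameters were steady. Each concentration was superfused for 45-60 min to reach steady state. Action potentials were recorded at four to six sites per fiber, under control and after drug.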

[4] = species: Canis familiaris; experiment: repolarization to reach -60mV, in canine Purkinje Fibers at a concentration of 0.03 uM at 1000 ms (simulating normal heart rate); type: functional, Canis lupus familiaris, Purkinje fiber; in short: as §2
[5] = species: Canis familiaris; experiment: repolarization to reach -60mV, in canine Purkinje Fibers at a concentration of 0.10 uM at 1000 ms (simulating normal heart rate); type: functional, Canis lupus familiaris, Purkinje fiber; in short: as §2
[6] = system: Canis familiaris; experiment: Atrial effective refractory period by the compound in open chest anesthetized dog, after iv administration at a dose of 0.05 mg/kg.; type: functional, Canis lupus familiaris, Cardiac atrium
In short: (§3)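 Open-chest mongrel dogs under sodium pentobarbital anesthesia (30 mg/kg iv plus 5 mg/kg per h), paced at basic cycle length 300 ms. Atrial effective refractory period was determined by electrical stimulation before and after iv or intraduodenal compound and reported as change from control.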

[7] = system: Canis familiaris; experiment: Atrial effective refractory period by the compound in open chest anesthetized dog, after iv administration at a dose of 0.25 mg/kg.; type: functional, Canis lupus familiaris, Cardiac atrium; in short: as §3
[8] = system: Canis familiaris; experiment: Atrial effective refractory period by the compound in open chest anesthetized dog, after iv administration at a dose of 0.50 mg/kg.; type: functional, Canis lupus familiaris, Cardiac atrium; conditions: dose 0.5 mg/kg; in short: as §3
[9] = system: Canis familiaris; experiment: Heart beat by the compound in open chest anesthetized dog, after iv administration at a dose of 0.05 mg/kg.; type: functional, Canis lupus familiaris
In short: (§4)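 Hemodynamics (heart rate, mean arterial pressure) recorded in pentobarbital-anesthetized (30 mg/kg iv, 5 mg/kg per h maintenance) open-chest mongrel dogs during the refractoriness study at BCL 300 ms. Readings were taken before and after iv or intraduodenal compound and expressed as change from control.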

[10] = system: Canis familiaris; experiment: Heart beat by the compound in open chest anesthetized dog, after iv administration at a dose of 0.25 mg/kg.; type: functional, Canis lupus familiaris; in short: as §4
[11] = system: Canis familiaris; experiment: Heart beat by the compound in open chest anesthetized dog, after iv administration at a dose of 0.50 mg/kg.; type: functional, Canis lupus familiaris; conditions: dose 0.5 mg/kg; in short: as §4
[12] = system: Canis familiaris; experiment: Atrial conduction time by the compound in open chest anesthetized dog, after iv administration at a dose of 0.05 mg/kg.; type: functional, Canis lupus familiaris, Cardiac atrium
In short: (§5)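 Mongrel dogs anesthetized with sodium pentobarbital (30 mg/kg iv, then 5 mg/kg per h), chest opened, paced at BCL 300 ms. Atrial conduction time was taken as the interval between electrograms recorded at the proximal and distal sites of the atrial recording electrode array, before and after iv or intraduodenal dosing. Values are changes from control.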

[13] = system: Canis familiaris; experiment: Atrial conduction time by the compound in open chest anesthetized dog, after iv administration at a dose of 0.25 mg/kg.; type: functional, Canis lupus familiaris, Cardiac atrium; in short: as §5
[14] = system: Canis familiaris; experiment: Atrial conduction time by the compound in open chest anesthetized dog, after iv administration at a dose of 0.50 mg/kg.; type: functional, Canis lupus familiaris, Cardiac atrium; conditions: dose 0.5 mg/kg; in short: as §5
[15] = system: Canis familiaris; experiment: Mean arterial pressure by the compound in open chest anesthetized dog, after iv administration at a dose of 0.05 mg/kg.; type: functional, Canis lupus familiaris, Artery; in short: as §4
[16] = system: Canis familiaris; experiment: Mean arterial pressure by the compound in open chest anesthetized dog, after iv administration at a dose of 0.25 mg/kg.; type: functional, Canis lupus familiaris, Artery; in short: as §4
[17] = system: Canis familiaris; experiment: Mean arterial pressure by the compound in open chest anesthetized dog, after iv administration at a dose of 0.50 mg/kg.; type: functional, Canis lupus familiaris, Artery; conditions: dose 0.5 mg/kg; in short: as §4
[18] = system: Canis familiaris; experiment: Ventricular effective refractory period by the compound in open chest anesthetized dog, after iv administration at a dose of 0.05 mg/kg.; type: functional, Canis lupus familiaris, Heart
[19] = system: Canis familiaris; experiment: Ventricular effective refractory period by the compound in open chest anesthetized dog, after iv administration at a dose of 0.25 mg/kg.; type: functional, Canis lupus familiaris, Heart
[20] = system: Canis familiaris; experiment: Ventricular conduction time by the compound in open chest anesthetized dog, after iv administration at a dose of 0.05 mg/kg.; type: functional, Canis lupus familiaris, Heart
In short: (§6)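 Mongrel dogs were anesthetized with sodium pentobarbital (30 mg/kg iv, then 5 mg/kg per h), the chest opened, and the heart paced at BCL 300 ms. Compound was given iv or intraduodenally. Ventricular conduction time was taken as the interval between electrograms at the proximal and distal sites of the recording electrode array. 2-5 dogs per dose.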

[21] = system: Canis familiaris; experiment: Ventricular conduction time by the compound in open chest anesthetized dog, after iv administration at a dose of 0.25 mg/kg.; type: functional, Canis lupus familiaris, Heart; in short: as §6
[22] = system: Canis familiaris; experiment: Ventricular conduction time by the compound in open chest anesthetized dog, after iv administration at a dose of 0.50 mg/kg.; type: functional, Canis lupus familiaris, Heart; conditions: dose 0.5 mg/kg; in short: as §6
[23] = system: Canis familiaris; experiment: Ventricular effective refractory period by the compound in open chest anesthetized dog, after iv administration at a dose of 0.50 mg/kg.; type: functional, Canis lupus familiaris, Heart; conditions: dose 0.5 mg/kg
[24] = species: Canis familiaris; experiment: Maximum rate of rise of the upstroke of transmembrane potential, in canine Purkinje Fibers at a concentration of 0.01 uM at 1000 ms (simulating normal heart rate); type: functional; conditions: Canis lupus familiaris, Purkinje fiber; in short: as §1
[25] = species: Canis familiaris; experiment: Maximum rate of rise of the upstroke of transmembrane potential, in canine Purkinje Fibers at a concentration of 0.01 uM at 300 ms (simulating tachycardia); type: functional; conditions: Canis lupus familiaris, Purkinje fiber; in short: as §1
[26] = species: Canis familiaris; experiment: Maximum rate of rise of the upstroke of transmembrane potential, in canine Purkinje Fibers at a concentration of 0.03 uM at 1000 ms (simulating normal heart rate); type: functional; conditions: Canis lupus familiaris, Purkinje fiber; in short: as §1
[27] = species: Canis familiaris; experiment: Maximum rate of rise of the upstroke of transmembrane potential, in canine Purkinje Fibers at a concentration of 0.03 uM at 300 ms (simulating tachycardia); type: functional; conditions: Canis lupus familiaris, Purkinje fiber; in short: as §1
[28] = species: Canis familiaris; experiment: Maximum rate of rise of the upstroke of transmembrane potential, in canine Purkinje Fibers at a concentration of 0.10 uM at 1000 ms (simulating normal heart rate); type: functional; conditions: Canis lupus familiaris, Purkinje fiber; in short: as §1
[29] = species: Canis familiaris; experiment: Maximum rate of rise of the upstroke of transmembrane potential, in canine Purkinje Fibers at a concentration of 0.10 uM at 300 ms (simulating tachycardia); type: functional; conditions: Canis lupus familiaris, Purkinje fiber; in short: as §1

## Cc1cccc(CCN2CCC(C(=O)c3ccc(NS(C)(=O)=O)cc3)CC2)n1
[1]
  APD: 11%
[2]
  APD: 24%
[3]
  APD: 27%
[4]
  APD: 53%
[5]
  APD: 54%
[6]
  AERP: 28
[7]
  AERP: 38
[8]
  AERP: 44
[9]
  HR: -10
[10]
  HR: -25
[11]
  HR: -29
[12]
  ACT: 1
[13]
  ACT: 1
[14]
  ACT: 1
[15]
  MBP: 2
[16]
  MBP: -11
[17]
  MBP: -15
[18]
  VERP: 18
[19]
  VERP: 23
[20]
  VCT: -3
[21]
  VCT: -2
[22]
  VCT: -3
[23]
  VERP: 24

## CN(CCOc1ccc(NS(C)(=O)=O)cc1)CCc1ccc(NS(C)(=O)=O)cc1 [DOFETILIDE]
[1]
  APD: 22%
[2]
  APD: 29%
[3]
  APD: 37%
[4]
  APD: 67%
[5]
  APD: 85%
[6]
  AERP: 46
[7]
  AERP: 60
[8]
  AERP: 65
[9]
  HR: -14
[10]
  HR: -21
[11]
  HR: -24
[12]
  ACT: -4
[13]
  ACT: -6
[14]
  ACT: -9
[15]
  MBP: 1
[16]
  MBP: 1
[17]
  MBP: -2
[24]
  Vmax: 4
[25]
  Vmax: 4
[26]
  Vmax: 2
[27]
  Vmax: 7
[28]
  Vmax: 5
[29]
  Vmax: 5
[18]
  VERP: 23
[19]
  VERP: 25
[20]
  VCT: -4
[21]
  VCT: -5
[22]
  VCT: -4
[23]
  VERP: 27
